Test [1] is filed under the species Rattus norvegicus. Kind of test: Ratio of pEC50 for antagonist activity against LSP4-202 induced rat mGlu7 S229A mutant assessed as decrease in LSP4-202 potency by measuring LSP4-202 pEC50 at 10 uM to pEC50 for LSP4-202-induced rat mGlu7 S229A mutant.
The species entered for test [2] is Rattus norvegicus. The test can be described thus: Ratio of pEC50 for antagonist activity against LSP4-202-induced rat mGlu7 activation transfected in HEK293 cells co-transfected with chimeric Gqi9 assessed as decrease in LSP4-202 potency to pEC50 for LSP4-202-induced rat mGlu7 activation transfected in HEK293 cells co-transfected with chimeric Gqi9. In kind it is cell-based. In outline: (§1)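 IP-One HTRF IP1 read-out in HEK293 transiently expressing rat mGlu7 plus chimeric Gqα9, 24 h after electroporation. LSP4-2022 concentration-response was tested with derivatives at 30 or 100 µM. Gives pEC50, pEC50/pEC50 control ratio, and max as % of LSP4-2022 maximal effect over basal. Triplicates, n independent experiments; paired t-test.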

For test [3], the species on record is Rattus norvegicus. Kind of test: Ratio of pEC50 for antagonist activity against LSP4-202 induced rat mGlu7 S229A mutant assessed as decrease in LSP4-202 potency by measuring LSP4-202 pEC50 at 3 uM to pEC50 for LSP4-202-induced rat mGlu7 S229A mutant.
Test [4] in a line: Antagonist activity against LSP4-202-induced rat mGlu7 […] mutant assessed as decrease in LSP4-202 potency by measuring LSP4-202 pEC50 at 30 uM.
A short description of test [5]: Antagonist activity against LSP4-202-induced rat mGlu7 […] mutant assessed as decrease in LSP4-202 potency by measuring LSP4-202 pEC50 at 10 uM.
A short description of test [6]: Antagonist activity against LSP4-202-induced rat mGlu7 […] mutant assessed as decrease in LSP4-202 potency by measuring LSP4-202 pEC50 at 100 uM.
For test [7], the species on record is Rattus norvegicus. Kind of test: Ratio of pEC50 for antagonist activity against LSP4-202 induced rat mGlu7 S229A mutant assessed as decrease in LSP4-202 potency by measuring LSP4-202 pEC50 at 100 uM to pEC50 for LSP4-202-induced rat mGlu7 S229A mutant.
For test [8], the species on record is Rattus norvegicus. Kind of test: Ratio of pEC50 for antagonist activity against LSP4-202 induced wild type rat mGlu7 assessed as decrease in LSP4-202 potency by measuring LSP4-202 pEC50 at 30 uM to pEC50 for LSP4-202-induced wild type rat mGlu7.
The species named for test [9] is Rattus norvegicus. The test can be described thus: Ratio of pEC50 for antagonist activity against LSP4-202 induced rat mGlu7 S229A mutant assessed as decrease in LSP4-202 potency by measuring LSP4-202 pEC50 at 30 uM to pEC50 for LSP4-202-induced rat mGlu7 S229A mutant.
For test [10], the species on record is Rattus norvegicus. Kind of test: Ratio of pEC50 for antagonist activity against LSP4-202 induced wild type rat mGlu7 assessed as decrease in LSP4-202 potency by measuring LSP4-202 pEC50 at 10 uM to pEC50 for LSP4-202-induced wild type rat mGlu7.
Test [11] in a line: Antagonist activity against LSP4-202-induced rat mGlu7 […] mutant assessed as decrease in LSP4-202 potency by measuring LSP4-202 pEC50 at 3 uM.
In test [12] the target is Metabotropic glutamate receptor 7 (Rattus norvegicus) (UniProt P35400). Kind of test: Competitive antagonist activity against rat mGlu7 receptor assessed as decrease in LSP4-202 effect at 0.3 to 30 uM by Schild plot analysis. Conditions: filed as antagonist, dose 0.3-30 µM. In outline: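 Schild analysis used the shift of LSP4-2022 concentration-response curves in IP-One IP1 assays. Cells were HEK293 co-transfected with rat mGlu7 and Gqα9. Data are means ± sem of 3 to 11 experiments run in triplicates.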

Test [13] addresses T1, Metabotropic glutamate receptor 7 (Rattus norvegicus, UniProt P35400). The test can be described thus: Antagonist activity against rat mGlu7 activation transfected in HEK293 cells co-transfected with chimeric Gqi9 incubated for 24 hrs in presence of LSP4-2022 by IP-one HTRF assay. The test is classed as functional, cell-based. A digest of the protocol: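 Inhibition curves were run with increasing inhibitor concentrations against IP1 production by 30 µM LSP4-2022. Rat mGlu7 was co-expressed with Gqα9 in HEK293 and assayed 24 h post-transfection with IP-One HTRF. IC50/pIC50 are means ± sem of independent experiments in triplicates. pIC50 compared to reference by unpaired t-test.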

The species named for test [14] is Rattus norvegicus. The test can be described thus: Ratio of pEC50 for antagonist activity against LSP4-202 induced wild type rat mGlu7 assessed as decrease in LSP4-202 potency by measuring LSP4-202 pEC50 at 3 uM to pEC50 for LSP4-202-induced wild type rat mGlu7.
Test [15] in a line: Agonist activity at rat mGlu4 loop beta-10-alpha7 region.
Test [16] deals with T1, Metabotropic glutamate receptor 7. The test can be described thus: Agonist activity at wild type rat mGlu7. In kind it is functional. A digest of the protocol:
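HEK293 cells were transiently transfected by electroporation with rat mGlu7 plasmid plus chimeric Gqα9 to couple to phospholipase C. They were grown in DMEM with 10% FBS on polyornithine-coated wells at 150 000 cells/well.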

The target in test [17] is Metabotropic glutamate receptor 7 (Rattus norvegicus, UniProt P35400, N74K). The test can be described thus: Agonist activity at rat mGlu7 N74K mutant.
Chain of Metabotropic glutamate receptor 7 (Rattus norvegicus, UniProt P35400, N74K) (P35400 35-915 N74K limits assumed): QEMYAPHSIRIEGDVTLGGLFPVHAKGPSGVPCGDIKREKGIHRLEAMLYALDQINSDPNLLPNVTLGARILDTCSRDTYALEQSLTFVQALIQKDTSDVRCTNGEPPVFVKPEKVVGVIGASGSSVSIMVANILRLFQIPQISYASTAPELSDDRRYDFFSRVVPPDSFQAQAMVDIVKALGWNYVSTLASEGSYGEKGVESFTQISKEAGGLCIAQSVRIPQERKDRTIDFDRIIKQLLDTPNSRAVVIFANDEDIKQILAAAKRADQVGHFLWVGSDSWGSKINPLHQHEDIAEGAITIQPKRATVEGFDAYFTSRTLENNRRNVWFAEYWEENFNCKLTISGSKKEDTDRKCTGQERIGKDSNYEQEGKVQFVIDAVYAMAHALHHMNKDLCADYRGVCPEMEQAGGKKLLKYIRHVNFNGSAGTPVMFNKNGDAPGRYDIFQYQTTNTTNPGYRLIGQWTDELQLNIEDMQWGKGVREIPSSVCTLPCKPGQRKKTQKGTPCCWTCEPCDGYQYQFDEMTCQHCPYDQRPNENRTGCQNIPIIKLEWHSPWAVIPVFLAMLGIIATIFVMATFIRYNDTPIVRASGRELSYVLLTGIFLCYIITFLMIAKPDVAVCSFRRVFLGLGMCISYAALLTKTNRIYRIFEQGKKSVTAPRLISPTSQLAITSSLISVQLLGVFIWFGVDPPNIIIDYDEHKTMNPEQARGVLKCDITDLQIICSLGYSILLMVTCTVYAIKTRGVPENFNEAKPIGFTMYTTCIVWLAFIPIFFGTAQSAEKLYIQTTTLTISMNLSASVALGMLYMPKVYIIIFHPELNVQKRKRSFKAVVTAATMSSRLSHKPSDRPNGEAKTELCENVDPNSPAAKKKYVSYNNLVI
Test [18] addresses Metabotropic glutamate receptor 7 (Rattus norvegicus, UniProt P35400, K60A). The test can be described thus: Agonist activity at rat mGlu7 K60A mutant.
Test [19] in a line: Agonist activity at rat mGlu4 R258Q/D262/R263 mutant.
Test [20] can be described thus: Agonist activity at rat mGlu7 Q258R/D262/R263 mutant.
The target of test [21] is Metabotropic glutamate receptor 4 (Rattus norvegicus, UniProt P31423). The test can be described thus: Agonist activity against wild type rat mGlu4. The test is classed as functional.
Test [22] has as its target Metabotropic glutamate receptor 4 (Rattus norvegicus, UniProt P31423, K74A). Kind of test: Agonist activity against rat mGlu4 K74A mutant.
A short description of test [23]: Agonist activity at rat mGlu7 S229A mutant.
Test [24] concerns the target Metabotropic glutamate receptor 4 (Rattus norvegicus, UniProt P31423, R258A). The test can be described thus: Agonist activity at rat mGlu4 R258A mutant.
The target in test [25] is Metabotropic glutamate receptor 4 (Rattus norvegicus, UniProt P31423, S160A). The test can be described thus: Agonist activity against rat mGlu4 S160A mutant.
Chain of Metabotropic glutamate receptor 4 (Rattus norvegicus, UniProt P31423, S160A) (P31423 33-912 S160A limits assumed): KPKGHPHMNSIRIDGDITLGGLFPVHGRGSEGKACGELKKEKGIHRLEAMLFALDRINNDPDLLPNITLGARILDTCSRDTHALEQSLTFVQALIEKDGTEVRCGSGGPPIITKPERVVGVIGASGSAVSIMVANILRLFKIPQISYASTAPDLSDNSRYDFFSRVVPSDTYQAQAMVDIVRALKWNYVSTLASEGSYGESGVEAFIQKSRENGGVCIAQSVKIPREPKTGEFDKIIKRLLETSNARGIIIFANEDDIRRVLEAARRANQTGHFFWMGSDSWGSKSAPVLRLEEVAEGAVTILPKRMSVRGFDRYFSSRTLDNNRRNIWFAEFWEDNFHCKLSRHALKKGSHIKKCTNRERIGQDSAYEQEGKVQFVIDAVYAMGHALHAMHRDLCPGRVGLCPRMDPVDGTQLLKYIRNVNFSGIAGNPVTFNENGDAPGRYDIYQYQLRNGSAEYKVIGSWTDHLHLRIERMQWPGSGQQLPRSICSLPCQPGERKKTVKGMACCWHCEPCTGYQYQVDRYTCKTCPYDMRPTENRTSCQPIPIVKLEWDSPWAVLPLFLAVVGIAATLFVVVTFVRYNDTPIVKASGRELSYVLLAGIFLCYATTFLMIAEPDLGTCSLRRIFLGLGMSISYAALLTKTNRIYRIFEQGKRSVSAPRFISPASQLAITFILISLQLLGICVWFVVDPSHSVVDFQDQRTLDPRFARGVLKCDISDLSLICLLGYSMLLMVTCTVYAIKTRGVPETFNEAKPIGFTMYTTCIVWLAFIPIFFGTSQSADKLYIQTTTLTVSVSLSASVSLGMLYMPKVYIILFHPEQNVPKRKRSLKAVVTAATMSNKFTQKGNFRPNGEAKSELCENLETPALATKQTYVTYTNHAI
A short description of test [26]: Agonist activity at rat mGlu7 loop beta10-alpha7 region.
In test [27] the target is Metabotropic glutamate receptor 4 (Rattus norvegicus, UniProt P31423, S160D). Kind of test: Agonist activity against rat mGlu4 S160D mutant.
Test [28] deals with Metabotropic glutamate receptor 7 (Rattus norvegicus, UniProt P35400, N74A). Kind of test: Agonist activity at rat mGlu7 N74A mutant.
Test [29] can be described thus: Agonist activity at rat mGlu7 D314A mutant.
The target in test [30] is Metabotropic glutamate receptor 4 (Rattus norvegicus, UniProt P31423, R60A). The test can be described thus: Agonist activity against rat mGlu4 R60A mutant.
Chain of Metabotropic glutamate receptor 4 (Rattus norvegicus, UniProt P31423, R60A) (P31423 33-912 R60A limits assumed): as the sequence (P31423 33-912 S160A limits assumed) above, with R28A, A128S counted along it
Test [31] deals with T1, Metabotropic glutamate receptor 7. The test can be described thus: Inhibition of [3H] -LY341495 binding to rat mGlu7 expressed in CHO cell membrane incubated for 30 mins by liquid scintillation analysis.
Test [32] shares this target. The test can be described thus: Antagonist activity against LSP4-202-induced rat mGlu7 activation transfected in HEK293 cells co-transfected with chimeric Gqi9 assessed as decrease in LSP4-202 potency by measuring LSP4-202 pEC50 incubated for 24 hrs by IP-one HTRF assay. In kind it is functional, cell-based. In outline:
as §1
In general terms: TR-FRET usually uses a lanthanide donor and a delayed reading to cut background.

Test [33] is described as follows: Agonist activity at rat mGlu7 K233S mutant.
Test [34] can be described thus: Agonist activity at rat mGlu7 N288A mutant.
Test [35] concerns the target Metabotropic glutamate receptor 7 (Rattus norvegicus, UniProt P35400, S160A). Kind of test: Agonist activity at rat mGlu7 S160A mutant.
Test [36] addresses Metabotropic glutamate receptor 7 (Rattus norvegicus, UniProt P35400, Q258A). Kind of test: Agonist activity at rat mGlu7 Q258A mutant.
The target in test [37] is Metabotropic glutamate receptor 7 (Rattus norvegicus, UniProt P35400, K60A/S160A). The test can be described thus: Agonist activity at rat mGlu7 K60A/S160A mutant.
Test [38] can be described thus: Agonist activity at rat mGlu7 S237A mutant.
Test [39] can be described thus: Agonist activity at rat mGlu7 N74K/loop 4 region.
Test [40] is described as follows: Agonist activity at rat mGlu7 K233A mutant.
Test [41] is described as follows: Agonist activity at rat mGlu7 K233D mutant.

The source of these data is ChEMBL document CHEMBL5523707, “Novel Inhibitory Site Revealed by XAP044 Mode of Action on the Metabotropic Glutamate 7 Receptor Venus Flytrap Domain” (J Med Chem, 2024).

Activity calls are given as the source filed them. The calls are words filed in the database; no cut-off is given here. Where only a bound is given, the exact number is not on record here.

T1 sequence (P35400 whole entry): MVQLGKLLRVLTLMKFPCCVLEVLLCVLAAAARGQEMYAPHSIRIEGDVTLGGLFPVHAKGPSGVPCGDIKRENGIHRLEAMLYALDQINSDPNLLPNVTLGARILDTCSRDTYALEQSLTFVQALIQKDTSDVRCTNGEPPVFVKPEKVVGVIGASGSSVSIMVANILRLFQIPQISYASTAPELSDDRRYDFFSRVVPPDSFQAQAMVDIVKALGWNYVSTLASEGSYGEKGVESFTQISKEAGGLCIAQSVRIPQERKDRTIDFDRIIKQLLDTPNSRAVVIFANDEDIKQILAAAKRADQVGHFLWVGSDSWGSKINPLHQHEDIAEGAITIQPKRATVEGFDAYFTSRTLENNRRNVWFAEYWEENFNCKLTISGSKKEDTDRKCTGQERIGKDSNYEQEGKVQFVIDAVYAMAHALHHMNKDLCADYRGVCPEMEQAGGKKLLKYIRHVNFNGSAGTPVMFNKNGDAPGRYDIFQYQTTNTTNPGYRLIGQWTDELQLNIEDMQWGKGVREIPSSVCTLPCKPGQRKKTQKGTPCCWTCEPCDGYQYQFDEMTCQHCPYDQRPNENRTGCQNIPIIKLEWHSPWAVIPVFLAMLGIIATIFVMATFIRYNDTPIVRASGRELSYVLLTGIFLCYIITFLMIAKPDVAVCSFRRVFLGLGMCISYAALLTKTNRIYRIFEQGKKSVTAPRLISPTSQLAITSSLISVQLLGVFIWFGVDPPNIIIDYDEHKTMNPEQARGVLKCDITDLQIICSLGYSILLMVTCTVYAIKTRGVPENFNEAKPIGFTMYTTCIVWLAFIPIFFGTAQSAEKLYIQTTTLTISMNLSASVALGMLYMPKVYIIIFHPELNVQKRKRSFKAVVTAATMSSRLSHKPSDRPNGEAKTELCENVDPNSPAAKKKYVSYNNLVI
Chain of Metabotropic glutamate receptor 4 (Rattus norvegicus, UniProt P31423, R258A) (P31423 33-912 R258A limits assumed): as the sequence (P31423 33-912 S160A limits assumed) above, with A128S, R226A counted along it

Turning to `O=C(COc1ccc(Br)cc1F)c1ccc(O)c(F)c1`, the Ratio is 0.97 in the test filed under Rattus norvegicus [1]; below 0.6 in the test listed under Rattus norvegicus [2]; 1 in the test listed under Rattus norvegicus [3]; 0.82 in the test filed under Rattus norvegicus [7]; 0.59 in the test listed under Rattus norvegicus [8]; 0.91 in the test listed under Rattus norvegicus [9]. In addition, the results for the Ratio in the test listed under Rattus norvegicus [10] and in the test filed under Rattus norvegicus [14] were 0.72 and 0.82, respectively. In addition, the concentration for a half-maximal effect (EC50) (in general, the concentration giving half of the maximal effect) turned out to be 21.7 µM in test [4], 9.91 µM in test [5], 60.7 µM in test [6] and 6.88 µM in [11]. The negative-log EC50 (pEC50) (usually the negative decadic logarithm of the EC50, by convention in mol/L) is 4.68 in test [4], 5 in test [5], 4.25 in test [6] and 5.16 in test [11]. The outcome in test [12] was Active. For the same molecule, the IC50 in test [13] (read-out: IC50) was 0.95 µM; in test [13] (read-out: pIC50 (converted)) it was 0.851 µM.

In the case of `N[C@@H](CCP(=O)(O)O)C(=O)O`, the EC50 was 0.505 µM in test [15]; above 100 µM in [16]; 10.5 µM in test [17]; 1980 µM in test [18]; 11.1 µM in [19]; above 100 µM in test [20]. Moreover, the concentration for a half-maximal effect (EC50) in test [21] stood at 0.343 µM; in [22], 0.23 µM; in test [23] it was 182 µM; in test [24], 1.87 µM; in test [25] it was 2.66 µM; in test [26] it was 45 µM. The 50% effective concentration (EC50) in test [27] was 12.3 µM; in test [28], above 100 µM; in [29], above 1000 µM; in test [30], 1.16 µM.

Take `N[C@](CC1c2ccccc2Oc2ccccc21)(C(=O)O)[C@H]1C[C@@H]1C(=O)O`: in test [31], the IC50 amounted to 0.19 µM.

For `N[C@@H](CCP(=O)(O)C(O)c1ccc(OCC(=O)O)cc1)C(=O)O` (some centres not stated), the half-maximal effective concentration (EC50) was 3.68 µM in [15]; 21.2 µM in [16]; 47 µM in test [17]; 178 µM in test [18]; 7 µM in test [19]; 19.5 µM in [32]. In addition, the EC50 in [33] was 40.9 µM; in test [20], 13.9 µM; in test [21], 0.833 µM; in test [22], 0.024 µM; in [23], 14.5 µM; in test [24], 4.91 µM. Besides, the EC50 in test [25] is 26.2 µM; in test [34] it was 49.3 µM; in test [35], above 300 µM; in [26], 2.18 µM; in [27], 18.5 µM; in test [36] it was 18.2 µM. The EC50 in [37] was above 300 µM; in test [38] it was 18.3 µM; in test [39] it was 2.56 µM; in test [28], 32 µM; in [40], 87.7 µM; in test [29], above 1000 µM. The concentration for a half-maximal effect (EC50) is 155 µM in [41] and 9.07 µM in test [30]. The pEC50 in test [33] came out at 4.39; in test [23], 4.96; in test [38] it was 4.74; in test [40], 4.06; in test [41] it was 3.83.
